From ChEMBL document CHEMBL3808283, “Biological Characterization and in Vivo Assessment of the Activity of a New Synthetic Macrocyclic Antifungal Compound” (J Med Chem, 2016)
In brackets after ≈: the same amount, converted by molar mass. Activity calls are given as the source filed them. The calls are words filed in the database; no cut-off is given here.

Assays:
Candida albicans [1] = experiment: Antifungal activity against Candida albicans ATCC 60193 up to 96 hrs by broth dilution assay; assay type: functional; conditions: ATCC 60193, 96 h
[2] = Drug transport in Cryptococcus neoformans with damaged cell wall assessed as ABC transpoter-mediated drug accumulation in cytoplasm at 40 uM after 48 hrs by confocal microscopic analysis; assay type: ADME
Summary of the method: (§1)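 C. albicans ATCC 60193 or Cry. neoformans treated 48 h with the fluorescent probe at 40 µM from a DMSO solution. Cells were washed twice in PBS, fixed in 4% formaldehyde for 30 min at 4 °C, washed again, spotted on glass slides, dried and mounted. Examined by confocal microscopy, with visible, fluorescent and merged images compared against untreated cells.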

[3] = Drug transport in Candida albicans ATCC 60193 with damaged cell wall assessed as ABC transpoter-mediated drug accumulation in cytoplasm at 40 uM after 48 hrs by confocal microscopic analysis; assay type: ADME; summary of the method: as §1
[4] = Drug transport in Cryptococcus neoformans assessed as ABC transpoter-mediated drug accumulation in cytoplasm at 40 uM after 48 hrs by confocal microscopic analysis; assay type: ADME; summary of the method: as §1
[5] = Drug transport in Candida albicans ATCC 60193 assessed as ABC transpoter-mediated drug accumulation in cytoplasm at 40 uM after 48 hrs by confocal microscopic analysis; assay type: ADME; summary of the method: as §1
[6] = Drug transport in Candida albicans ATCC 60193 assessed as ABC transpoter-mediated drug accumulation at 5 to 80 uM after 24 hrs by confocal microscopic analysis; assay type: ADME
[7] = Drug transport in Cryptococcus neoformans assessed as ABC transpoter-mediated drug accumulation at 5 to 80 uM after 24 hrs by confocal microscopic analysis; assay type: ADME
Candida albicans [8] = experiment: Antifungal activity against Candida albicans isolate DSY654 harboring CDR1/2 deletion mutant at 100 ug/ml by serial dilution assay; assay type: functional, organism-based
Summary of the method: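 Spot dilution assay: C. albicans cells 10-fold serially diluted from 2 × 10^7 cells/mL, with 5 µL of each dilution spotted onto YEPD agar plates containing the drug.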

Candida albicans [9] = experiment: Antifungal activity against fluconazole-susceptible Candida albicans ATCC 90028 in immunocompetent Balb/c mouse candidiasis model assessed as reduction in CFU count in kidney at 8 mg/kg/day, ip regime measured on day 7 post infection; assay type: functional, organism-based
Summary of the method: (§2)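 Immunocompetent BALB/c mice, 10 per strain group, received 7 × 10^4 CFU of C. albicans in 200 µL saline via the lateral vein. Fluconazole was given i.p. at 8 mg/kg/day. On day 7, spleen and kidneys were weighed, homogenized, and plated on YPD agar (2 days, 30 °C) for CFU per gram of organ. Analysis used Wilcoxon rank-sum, P<0.05.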

Candida albicans [10] = experiment: Antifungal activity against azole-susceptible Candida albicans isolate DSY294 in immunocompetent Balb/c mouse candidiasis model assessed as reduction in CFU count in spleen at 8 mg/kg/day, ip regime measured on day 7 post infection; assay type: functional, organism-based; summary of the method: as §2
Candida albicans [11] = experiment: Antifungal activity against fluconazole-susceptible Candida albicans ATCC 90028 in immunocompetent Balb/c mouse candidiasis model assessed as reduction in CFU count in spleen at 8 mg/kg/day, ip regime measured on day 7 post infection; assay type: functional, organism-based; summary of the method: as §2
Candida albicans [12] = experiment: Antifungal activity against azole-susceptible Candida albicans isolate DSY294 in immunocompetent Balb/c mouse candidiasis model assessed as reduction in CFU count in kidney at 8 mg/kg/day, ip regime measured on day 7 post infection; assay type: functional, organism-based; summary of the method: as §2

What does the source list for `C/C=C/CNC(=N)NCCCCCCCCN1CCCCCCOc2cc(OCCCNC(=S)Nc3ccc4c(c3)C(=O)OC43c4ccc(O)cc4Oc4cc(O)ccc43)ccc2CNC(=N)NC1=O`?
MIC (Candida albicans [1]): 80 µM (≈ 78.1 µg/mL); Drug transport [2]: Not Active; Drug transport [3]: Not Active; Drug transport [4]: Active; Drug transport [5]: Active

For `CN(C)c1cccc2c(S(=O)(=O)NC(=N)NCCCCCCCCN3CCCCCCCCNC(=N)NC3=O)cccc12`, which MIC (Candida albicans [1]) is on record?
The MIC was greater than 125 µM.

What about the Drug transport [6] of the same molecule?
Its Drug transport is “Active”.

And the Drug transport [7]?
The Drug transport was “Active”.

Which Activity (Candida albicans [8]) does the source give for `OCCN1CCN(CCCN2c3ccccc3Sc3ccc(C(F)(F)F)cc32)CC1` here?
The Activity was “Active”.

With `CN(C)c1cccc2c(S(=O)(=O)NCCCCCCCCN3CCCCCCCCNC(=N)NC3=O)cccc12` as the molecule, how does the MIC (Candida albicans [1]) read?
Its MIC is greater than 125 µM.

What about the Drug transport [6] of the same molecule?
Its Drug transport is “Active”.

What about the Drug transport [7] of the same molecule?
The Drug transport was “Active”.

Which Activity (Candida albicans [9]) does the source give for `OC(Cn1cncn1)(Cn1cncn1)c1ccc(F)cc1F` here?
Its Activity is “Active”.

And the Activity (Candida albicans [10])?
The Activity was “Active”.

What about the Activity (Candida albicans [11]) of the same molecule?
The Activity was “Active”.

And the Activity (Candida albicans [12])?
Its Activity is “Active”.
